Measured values: PMC7667002 (Drug Design, Development and Therapy, 2020)

How the values were obtained:
[1] = test system: rat liver microsomes; assay: Effect of vonoprazan on the metabolism of VEN; format: in vitro ADME; conditions: RLMs
Procedure, shortened: (§1)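 Male Sprague–Dawley rat liver microsomes were prepared by differential centrifugation (9000 × g, then 105,000 × g). After 5 min pre-incubation at 37°C, NADPH started a 30 min reaction, stopped with ice-cold acetonitrile. ODV was measured by UPLC-MS/MS against a diazepam internal standard, in triplicate, and analysed by Lineweaver–Burk plots with slope and intercept replots.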

[2] = test system: venlafaxine O-demethylation (ODV formation) in rat liver microsomes; no CYP named; assay: Effect of vonoprazan on the metabolism of VEN; format: in vitro ADME; conditions: rat, rat liver microsomes, pH 7.4, probe venlafaxine (VEN), 2-16 μM
Procedure, shortened: as §1

[3] = Enzyme kinetics; format: in vitro ADME; conditions: rat, rat liver microsomes, pH 7.4
Procedure, shortened: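 Rat liver microsomes (1 mg/mL) were incubated in 100 mM potassium phosphate pH 7.4 with 10 mM NADPH and venlafaxine. After 5 min pre-incubation at 37°C, NADPH started a 30 min reaction, stopped with ice-cold acetonitrile containing diazepam internal standard. ODV formation was quantified by UPLC-MS/MS. Km came from nonlinear regression of velocity versus substrate concentration on duplicate or triplicate determinations.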

[4] = In vivo pharmacokinetic study of VEN and ODV in rats with or without vonoprazan; parameters: species or system Sprague-Dawley rats; conditions: rat; for AUC(0-t) / AUC(0-inf) / CL/F / Cmax / MRT last / MRT inf / Tmax / Vd/F / half-life: male, Sprague-Dawley, plasma, po, 20 mg/kg, rat plasma, VEN 20 mg/kg oral; for CL/F: CLz/F; for MRT last: MRT(0-t); for MRT inf: MRT(0-∞); for Vd/F: Vz/F; for half-life: t1/2z
[5] = Stability of VEN and ODV in rat plasma under different storage conditions; format: in vitro ADME; conditions: for Stability, Accuracy RE (%): n = 6
[6] = + vonoprazan 5 mg/kg oral, 7 days
[7] = + vonoprazan 20 mg/kg oral, 7 days
[8] = VEN 20 mg/kg oral + vonoprazan 5 mg/kg
[9] = VEN 20 mg/kg oral + vonoprazan 20 mg/kg
[10] = 4°C, 24h, high QC (VEN 300, ODV 60 ng·mL^−1)
[11] = 4°C, 24h, low QC (VEN 3, ODV 0.6 ng·mL^−1)
[12] = Room Temperature, 6h, high QC (VEN 300, ODV 60 ng·mL^−1)
[13] = Room Temperature, 6h, low QC (VEN 3, ODV 0.6 ng·mL^−1)
[14] = −80°C, 7 Days, high QC (VEN 300, ODV 60 ng·mL^−1)
[15] = −80°C, 7 Days, low QC (VEN 3, ODV 0.6 ng·mL^−1)

In the case of `CNCc1cc(-c2ccccc2F)n(S(=O)(=O)c2cccnc2)c1` [Vonoprazan], the “Inhibition mechanism on VEN metabolism” value ([1]; competitive plus non-competitive) is reported as “mixed inhibition”, the “Ki’ (inhibition of VEN metabolism)” value ([1]; mixed inhibition, Lineweaver-Burk) is reported as 11.29 µM and the Ki ([1]; read-out: Ki (inhibition of VEN metabolism), mixed inhibition, Lineweaver-Burk) is reported as 23.1 µM. The IC50 at 30 min [2] was 5.54 µM.
Work on `COc1ccc(C(CN(C)C)C2(O)CCCCC2)cc1` (stereo not shown) [VEN, Venlafaxine] yielded a Km at 30 min [3] of 8.28 µM, an AUC(0-t) [4, 6] of 689 ± 161 ng·h/mL and an AUC(0-t) [4, 7] of 1910 ng·h/mL. It also gave an AUC(0-t) ([4]; without vonoprazan (control)) of 260 ± 102 ng·h/mL, an AUC(0-inf) [4, 6] of 694 ± 163 ng·h/mL and an AUC(0-inf) [4, 7] of 1920 ng·h/mL. The AUC(0-inf) ([4]; without vonoprazan (control)) was 261 ± 101 ng·h/mL, the CL/F [4, 6] was 500 mL/min/kg and the CL/F [4, 7] was 192 mL/min/kg. The CL/F ([4]; without vonoprazan (control)) was 1460 mL/min/kg, the Cmax [4, 6] was 261 ± 110 ng/mL and the Cmax [4, 7] was 525 ± 115 ng/mL. The Cmax ([4]; without vonoprazan (control)) was 127 ± 41.5 ng/mL, the MRT last [4, 6] was 2.44 ± 0.3 h and the MRT last [4, 7] was 3.28 ± 0.52 h. The MRT last ([4]; without vonoprazan (control)) was 2.09 ± 0.18 h, the MRT inf [4, 6] was 2.52 ± 0.43 h and the MRT inf [4, 7] was 3.36 ± 0.56 h. For the same molecule, the MRT inf ([4]; without vonoprazan (control)) was 2.12 ± 0.17 h, the Tmax [4, 6] was 0.95 ± 0.37 h and the Tmax [4, 7] was 2.6 ± 0.55 h. For the same molecule, the Tmax ([4]; without vonoprazan (control)) was 0.7 ± 0.21 h, the Vd/F [4, 6] was 62.1 ± 15.4 L/kg and the Vd/F [4, 7] was 19.9 ± 7.19 L/kg. For the same molecule, the Vd/F ([4]; without vonoprazan (control)) was 187 ± 130 L/kg, the half-life [4, 6] was 1.48 ± 0.46 h and the half-life [4, 7] was 1.28 ± 0.53 h. For the same molecule, the half-life ([4]; without vonoprazan (control)) was 1.39 ± 0.32 h, the “Decrease of Clz/F compared with control group” value [4, 8] was 65.73% and the “Increase of Cmax compared with control group” value [4, 8] was 1.05 fold. For the same molecule, the “Decrease of CLz/F compared with control group” value [4, 9] was 86.87%, the “Decrease of Vz/F compared with control group” value [4, 9] was 89.35% and the “Elevation of Cmax compared with control group” value [4, 9] was 3.12 fold. For the same molecule, the “Elevation of Tmax compared with control group” value [4, 9] was 2.71 fold, the “Increase of AUC(0-∞) compared with control group” value [4, 9] was 6.37 fold and the “Increase of MRT(0-∞) compared with control group” value [4, 9] was 0.58 fold. For the same molecule, the “Stability, accuracy range over three QC levels and three storage conditions” value ([5]; 4°C 24 hours, room temperature 4 hours, −80°C 7 days) was 99.68–111.18%, the “Stability, Accuracy RE (%)” value [5, 10] was 106.95% and the “Stability, Accuracy RE (%)” value [5, 11] was 108.99%. The “Stability, Accuracy RE (%)” value [5, 12] was 102.08%, the “Stability, Accuracy RE (%)” value [5, 13] was 102.90% and the “Stability, Accuracy RE (%)” value [5, 14] was 105.33%. The “Stability, Accuracy RE (%)” value [5, 15] was 99.68%.
For `CN(C)CC(c1ccc(O)cc1)C1(O)CCCCC1` (stereo not shown) [ODV, O-desmethylvenlafaxine], the AUC(0-t) [4, 6] was 221 ± 31.5 ng·h/mL, the AUC(0-t) [4, 7] was 469 ± 68.6 ng·h/mL and the AUC(0-t) ([4]; without vonoprazan (control)) was 155 ± 36.6 ng·h/mL. For the same molecule, the AUC(0-inf) [4, 6] was 225 ± 31.7 ng·h/mL, the AUC(0-inf) [4, 7] was 492 ± 79.8 ng·h/mL and the AUC(0-inf) ([4]; without vonoprazan (control)) was 161 ± 43.5 ng·h/mL. For the same molecule, the CL/F [4, 6] was 1510 mL/min/kg, the CL/F [4, 7] was 696 mL/min/kg and the CL/F ([4]; without vonoprazan (control)) was 2200 mL/min/kg. The Cmax [4, 6] was 69.7 ± 30.1 ng/mL, the Cmax [4, 7] was 109 ± 13.4 ng/mL and the Cmax ([4]; without vonoprazan (control)) was 58.1 ± 14.1 ng/mL. The MRT last [4, 6] was 3.08 ± 0.48 h, the MRT last [4, 7] was 3.92 ± 0.38 h and the MRT last ([4]; without vonoprazan (control)) was 2.82 ± 0.55 h. For the same molecule, the MRT inf [4, 6] was 3.28 ± 0.49 h, the MRT inf [4, 7] was 4.44 ± 0.52 h and the MRT inf ([4]; without vonoprazan (control)) was 3.2 ± 1.16 h. The Tmax [4, 6] was 0.95 ± 0.37 h, the Tmax [4, 7] was 2.6 ± 0.55 h and the Tmax ([4]; without vonoprazan (control)) was 0.75 ± 0.18 h. It also gave a Vd/F [4, 6] of 260 ± 41.5 L/kg, a Vd/F [4, 7] of 142 ± 30.4 L/kg and a Vd/F ([4]; without vonoprazan (control)) of 374 ± 170 L/kg. It also gave a half-life [4, 6] of 2.01 ± 0.36 h, a half-life [4, 7] of 2.43 ± 0.75 h and a half-life ([4]; without vonoprazan (control)) of 2.05 ± 1.05 h. For the same molecule, the “Increase of the metabolite (M. R.) compared with control group” value [4, 8] was 0.87 fold, the “Decrease of CLz/F compared with control group” value [4, 9] was 68.33% and the “Decrease of Vz/F compared with control group” value [4, 9] was 62.08%. For the same molecule, the “Elevation of Cmax compared with control group” value [4, 9] was 0.88 fold, the “Elevation of Tmax compared with control group” value [4, 9] was 2.46 fold and the “Increase of AUC(0-∞) compared with control group” value [4, 9] was 2.05 fold. The “Increase of MRT(0-∞) compared with control group” value [4, 9] was 0.39 fold, the “Increase of the metabolite (M. R.) compared with control group” value [4, 9] was 1.34 fold and the “Stability, Accuracy RE (%)” value [5, 10] was 108.96%. For the same molecule, the “Stability, Accuracy RE (%)” value [5, 11] was 112.11%, the “Stability, Accuracy RE (%)” value [5, 12] was 109.57% and the “Stability, Accuracy RE (%)” value [5, 13] was 107.58%. For the same molecule, the “Stability, Accuracy RE (%)” value [5, 14] was 106.85% and the “Stability, Accuracy RE (%)” value [5, 15] was 105.72%.
